Consider 4 molecules from publication PMC3754432 (Journal of the American Chemical Society, 2013).

“And” between values parts separate entries of the source, which are not always exact repeats. Equal entries are not always repeated.

For data set [1], the target named is T1, Cytochrome P450 2B6 (Homo sapiens, UniProt P20813, K262R/Y226H).
T1 sequence (P20813 with tags, fused parts or gaps Y226H/K262R limits assumed): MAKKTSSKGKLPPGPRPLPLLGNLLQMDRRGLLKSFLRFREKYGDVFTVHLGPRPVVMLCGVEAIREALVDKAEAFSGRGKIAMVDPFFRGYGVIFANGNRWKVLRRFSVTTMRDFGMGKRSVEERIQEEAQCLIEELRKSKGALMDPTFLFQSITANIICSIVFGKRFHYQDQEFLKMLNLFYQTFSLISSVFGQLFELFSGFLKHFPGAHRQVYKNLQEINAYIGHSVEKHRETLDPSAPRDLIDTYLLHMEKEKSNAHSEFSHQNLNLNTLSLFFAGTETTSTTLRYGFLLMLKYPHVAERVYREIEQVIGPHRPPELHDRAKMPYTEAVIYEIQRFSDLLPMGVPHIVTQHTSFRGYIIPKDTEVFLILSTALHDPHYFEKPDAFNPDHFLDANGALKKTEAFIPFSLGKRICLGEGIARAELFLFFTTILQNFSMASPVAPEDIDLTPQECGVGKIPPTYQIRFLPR
Briefly: Isothermal titration calorimetry. It is filed as binding. The following applies: 25 °C. On the technique in general: In ITC the heat of successive injections is recorded.

The target of data set [2] is T1, Cytochrome P450 2B6. In words: Spectral binding titration. The following applies: for Kd: mean (SD). In outline: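 Human 2B6 (Y226H/K262R), co-expressed with GroEL/ES in E. coli JM109 and purified by Ni-NTA then CM-Sepharose; P450 quantified by reduced CO difference spectra. Titrated at 25 °C with stirring in 50 mM K-phosphate pH 7.4, 500 mM NaCl, 1 mM EDTA, 1 mM TCEP. Ligand was added from acetone (<1% final) and 350–700 nm spectra were recorded. High-spin fraction was derived by PCA against spin-state standards. KS came from a tight-binding fit, or a Hill fit for one ligand.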

Data set [3] has as its system 2B6. The following applies: cited from earlier work.
The target in data set [4] is T2, Cytochrome P450 2A6 (Homo sapiens, UniProt P11509).
T2 sequence (P11509 with tags, fused parts or gaps limits assumed): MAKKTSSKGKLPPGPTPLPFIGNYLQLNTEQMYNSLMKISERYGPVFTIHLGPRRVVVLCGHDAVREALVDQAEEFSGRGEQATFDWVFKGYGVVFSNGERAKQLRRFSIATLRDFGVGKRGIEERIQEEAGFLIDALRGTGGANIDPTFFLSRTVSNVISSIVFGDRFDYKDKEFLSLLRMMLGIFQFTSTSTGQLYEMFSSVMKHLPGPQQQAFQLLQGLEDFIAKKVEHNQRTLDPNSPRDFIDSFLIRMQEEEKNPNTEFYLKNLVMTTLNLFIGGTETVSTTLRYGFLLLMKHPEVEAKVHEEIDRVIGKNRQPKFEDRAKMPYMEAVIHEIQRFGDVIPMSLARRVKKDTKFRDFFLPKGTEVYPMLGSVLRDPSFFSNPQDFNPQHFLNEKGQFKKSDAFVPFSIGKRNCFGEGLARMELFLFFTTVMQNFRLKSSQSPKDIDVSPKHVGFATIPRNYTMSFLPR
In words: Isothermal titration calorimetry. Type of data set: binding. Conditions: 25 °C.

For data set [5], the target named is T2, Cytochrome P450 2A6. In words: Spectral binding titration. Conditions: read-out: Ks (spectral dissociation constant), 25 °C, mean (SD).
The test system of data set [6] is 2B6. Briefly: Maximal binding affinity for 2B6 predicted from logP. More on the design: species or system human. Conditions: 298 K, based solely on enthalpy of desolvation, −1.364×logP.

`CC1=CCC2C(C1)C2(C)C` (single isomer, unassigned; (+)) [(+)-3-carene]: the “KD (KA^−1 from ITC)” value at Cytochrome P450 2B6 [1] (mean (SD)) is 1.82 (0.61) 10^−6 M. For the same molecule, on Cytochrome P450 2B6 [1] (ITC, mean (SD)), the ΔG is on record as −7.5 (1.4) kcal/mol and the ΔS is given as 3.2 (2.3) cal/mol/K. Moreover, at Cytochrome P450 2B6 [1] (ITC, mean (SD) of at least three experiments), the ΔH is recorded as −6.3 (2.2) kcal/mol. Besides, the “spectral shift upon binding” value at Cytochrome P450 2B6 [2] (2B6, increase at 390 nm, decrease at 417 nm) is reported as “Type I spectral shift”. In addition, the Kd on Cytochrome P450 2B6 [2] (read-out: Ks measured using the Hill equation giving the S50, spectral titration, 2B6, Hill equation, n=2) is 1600 nM. Besides, the “ΔFh (maximal increase in fraction of high-spin P450)” value on Cytochrome P450 2B6 [2] (spectral titration, 25 °C, 2B6) is 42.5 ± 3.4% and 42.5 (3.4) %.
Regarding `Clc1ccccc1CN1CCc2sccc2C1` [ticlopidine], in the data set on 2B6 [3], the “change in the fraction of high-spin P450” value was 2 – 4%.
Consider (+)-α-Pinene, for which the results for the “KD (KA^−1 from ITC)” value on Cytochrome P450 2B6 [1] (mean (SD)) and at Cytochrome P450 2A6 [4] (mean (SD)) were 0.22 (0.17) 10^−6 M and 0.17 (0.05) 10^−6 M, respectively. Also, the Kd on Cytochrome P450 2B6 [1] (ITC) is approximately 220 nM; on Cytochrome P450 2A6 [4] (ITC) it was approximately 170 nM; at Cytochrome P450 2B6 [2] (read-out: Ks (spectral dissociation constant), spectral titration, 25 °C, 2B6), 380 nM; at Cytochrome P450 2A6 [5] it was 34200 nM. Also, in the data set on 2B6 [6], the “maximal binding affinity predicted from logP” value is recorded as ~ −6 kcal/mol.
In the case of `COC(=O)[C@H](c1ccccc1Cl)N1CCc2sccc2C1` [clopidogrel], the “change in the fraction of high-spin P450” value in the data set with 2B6 [3] is given as 2 – 4%.
